Diaphorase inh: counter-screen for diaphorase-based assays: diaphorase inhibitors and chemical oxidizers. diaphorase resazurin-to-resorufin fluorescence, NADH, 16 min; bacterial (C. kluyveri) enzyme, not human. inhibition, % at 20 µM. 190,000 compounds, 0.69% hits. AID 1217;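 active = primary screen inhibition at 20 µM above a set limit, cut at about 50% in these data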;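 note: plate controls were DMSO with full reaction for no effect and wells lacking NADH for full effect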
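System: Diaphorase enzyme from Clostridium kluyveri | Amount: Enzyme working solution with 0.14 U/mL diaphorase | Benchmarks: No-NADH positive control and DMSO neutral control | Signal: Fluorescence of resorufin formed from resazurin, Ex 544/Em 590 nm | Schedule: 16-min room-temperature incubation before reading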
WT yeast gro inh: growth inhibition of WT yeast, mitochondrial fusion screen; mitochondrial fusion phenotypic screen, WT strain; inhibition, % at 10 µM; 190,000 compounds, 2.1% hits; AID 1362; in the data active = inhibition above about 58%; tested in S. cerevisiae
ROMK mod: modulators of human ROMK potassium channel. 130,000 compounds, 2% hits. AID 1918. B-score at 10 µM. Tet-inducible ROMK, thallium flux fluorescence; actives lie on both sides. P48048;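 active = signal ratio slope over the read window, or its plate-corrected B-score, at least 3 SD from the plate mean, either direction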;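 note: B-score of the F/F0 ratio slope over 7 to 12 s after thallium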
Target sequence (P48048 whole entry, looked up): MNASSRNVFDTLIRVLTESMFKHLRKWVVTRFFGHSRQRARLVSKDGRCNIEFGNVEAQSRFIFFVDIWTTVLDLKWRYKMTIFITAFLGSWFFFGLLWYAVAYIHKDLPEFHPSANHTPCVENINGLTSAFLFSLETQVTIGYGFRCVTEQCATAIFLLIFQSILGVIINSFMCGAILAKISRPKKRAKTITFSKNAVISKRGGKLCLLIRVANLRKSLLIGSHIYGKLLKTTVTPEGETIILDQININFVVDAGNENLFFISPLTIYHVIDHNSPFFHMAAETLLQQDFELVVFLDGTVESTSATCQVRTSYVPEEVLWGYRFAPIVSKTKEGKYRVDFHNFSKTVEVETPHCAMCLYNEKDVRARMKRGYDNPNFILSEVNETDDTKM
Cl transport mod: modulators of human KCC2 chloride dependent transport. Q9H2X9. KCC2 cells, thallium flux FluoZin-2 fluorescence. B-score of Tl+ flux slope (higher = more flux/activation; lower = inhibition) at 10 µM. 190,000 compounds, 2.2% hits. AID 1456;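 active = thallium flux slope and its plate-corrected score both differing from the plate sample mean at a set confidence after two filtering rounds, in either direction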;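 note: slope of fluorescence scaled to starting intensity during 10 to 20 s after thallium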
Diaphorase act: diaphorase activation or chemical reduction counter-screen | activation factor at 20 µM | Diaphorase/resazurin coupled assay, resorufin fluorescence, 16 min; stronger effect = higher value; 1 = vehicle wells, 0 = NADH-free wells | 190,000 compounds, 0.005% hits | AID 1229;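 active = diaphorase activity raised at least twofold by the compound at 20 µM; inactive = activation factor below 2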
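System – purified diaphorase enzyme from Clostridium kluyveri · Input – enzyme 0.07 U/mL final · Also added – final NADH 0.114 mM, resazurin 0.1 mM · Measured by – fluorescence of resorufin, 544 nm excitation, 590 nm emission · Timing – 16 min enzyme reaction, ambient temperature · Measure – resorufin increase flagging diaphorase activators or reducers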
L major viab: reduces viability of Leishmania major promastigotes | inhibition, % at 10 µM | AID 1063 | resazurin fluorescence viability | 200,000 compounds, 9% hits; in the data active = inhibition above about 50%;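 note: promastigotes grown with compound for 44 hours at 28 °C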
Numbers without * were called inactive; · = no result shown. Rows were chosen to be rich in hits. Some 12% of all compounds tested hit in one or more screens of this group.

SMILES	Diaphorase inh	WT yeast gro inh	ROMK mod	Cl transport mod	Diaphorase act	L major viab
CCCn1c(SCc2nc(-c3cccs3)no2)nnc1-c1ccncc1	3.9	10.8	0.169	-0.435	1	-5.3
Cc1cccc(NC(=O)C(=O)NCc2ccc3c(c2)OCO3)c1C	6.2	1.4	0.919	0.83	0.9	-4.5
FC(F)(F)c1cccc(NC(=S)Nc2cccc(NC(=S)Nc3cccc(C(F)(F)F)c3)n2)c1	·	·	·	0.921	·	·
O=C(COc1ccc(Br)cc1Br)NC(=S)Nc1cccc(CO)c1	9.5	10.9	-0.491	·	0.9	5.4
CC(C)CCn1c(N2CCN(c3cccc(Cl)c3)CC2)nc2c1c(=O)[nH]c(=O)n2C	12.7	61.9*	-1.11	0.00713	0.9	11.9
CCOC(=O)CN(C)C(=O)CCc1nnc(-c2ccsc2)o1	16.0	58.5*	-0.297	0.563	0.8	-3.4
C=CCc1cc(OC)ccc1OCCOCCN1CCc2ccccc2C1	-10.5	21.4	-0.986	-0.509	1.1	89.9*
O=Cc1ccc(OC(=O)c2cccnc2)cc1	-13.7	-10.5	0.27	1.85	1.1	-4.9
CC(C)Oc1ccc(/C=N/NC(=O)C2CCCN2S(=O)(=O)c2ccc(Cl)cc2)cc1 (stereo not given)	25.6	31.9	-0.774	0.0538	0.7	59.8*
COC(=O)c1nn(-c2cccc(C(F)(F)F)c2)c(=O)cc1Sc1ccccn1	14.7	-28.4	·	-0.97	0.9	-3.2
CCOC(=O)c1nsnc1NCCSC(=N)N	4.8	-2.2	0.647	2.09	1	-3.8
Cc1ccc(-c2nc(=S)c3c(n2CC2CCCO2)CC(C)(C)OC3)cc1 (stereo not given)	-3.5	-8.6	·	·	1	-1.6
CCOc1ccc(N2CCn3c2nc2c3c(=O)n(CCc3ccccc3)c(=O)n2C)cc1	17.7	·	·	·	0.8	·
O=C(Nc1cccc2ccccc12)c1ccc(Cn2cc(Cl)cn2)cc1	21.4	11.4	0.303	-2.79	0.8	-1.9
COC(=O)[C@@H]1CCCN1Cc1c(C(=O)N2CCOCC2)nc2c(C)cccn12	7.9	-10.0	0.382	-0.206	0.9	-1.5
Cc1ccccc1NC(=O)c1cccc(OCc2c(C)noc2C)c1	10.0	-33.4	·	-1.69	0.9	59.0*
CCC(C)(C)C(=O)Nc1cccc(Cl)c1C	1.0	5.0	0.664	-0.454	1	-0.3
C=CCOCC(O)CS(=O)(=O)Cc1ccc(Cl)cc1 (stereo not given)	11.6	-14.1	-0.0931	0.0703	0.9	6.5
C=CCn1c(=O)c2ccc(C(=O)NCc3ccccc3)cc2n(Cc2ccccc2Cl)c1=O	4.0	6.8	-0.812	0.0857	1	56.0*
Cc1cc(C)cc(NC(=S)NC2CC3CCCC(C2)N3CC(C)C)c1 (stereo not given)	7.3	3.5	-0.896	0.855	0.9	36.5
O=C(NCCCN1CCOCC1)c1ccc(Sc2ccc(F)cc2)c([N+](=O)[O-])c1	0.0	-0.1	0.503	-1.45	1	100.4*
COc1ccc(-c2cc(C3CCN(Cc4cccc(C(F)(F)F)c4)CC3)[nH]n2)cc1	16.9	46.1	0.239	0.0505	0.8	67.6*
Clc1ccc(CN(CC2CCCO2)C(c2cccs2)c2nnnn2C2CCCC2)cc1 (stereo not given)	14.8	10.8	·	-1.28	0.9	54.7*
CC[n+]1c(/C=C/N(C)c2ccccc2)oc2ccc(Cl)cc21	24.8	17.2	·	0.992	0.8	99.5*
NC(=O)COC(=O)c1ccc(Cl)c(S(=O)(=O)N(Cc2ccccc2)c2ccc(Cl)cc2)c1	36.3	76.5*	·	-2.15	0.6	-1.1
SMILES	Diaphorase inh	WT yeast gro inh	ROMK mod	Cl transport mod	Diaphorase act	L major viab
CC(C)N(Cc1nc(-c2ccc(Cl)cc2)no1)C(=O)CCC1CCCC1	22.1	67.4*	·	-0.352	0.8	-6.9
CCOC(=O)C1=C(C)NC(=O)NC1c1cccc(OC)c1OCc1ccccc1Cl (stereo not given)	4.5	4.8	0.831	-0.00707	1	22.2
CCS(=O)(=O)CCSc1nc2c(cc1C#N)CCCC2	1.2	60.6*	·	1.12	1	14.2
CC(=O)OCCSc1c(-c2ccccc2)c2cc(Cl)ccc2[nH]c1=O	9.7	-1.1	0.494	-1.06	0.9	2.1
C#CCN(C)CCCOc1ccc(Cl)cc1Cl	0.3	1.0	·	-0.207	1	-2.7
COc1ccc2c(c1)-c1nc(N)sc1CC2	60.5*	13.9	0.737	·	0.4	-3.2
COc1ccc(-c2nc(C(N)=O)c3[nH]c(=O)n(-c4cccc(Cl)c4)c3n2)cc1OC	-9.7	·	·	-0.123	1.1	60.2*
COC(=O)c1ccc(-c2ccco2)n1Cc1cc(C)ccc1C	9.2	0.8	-0.328	-0.25	0.9	-5.1
O=C(OCC(=O)N1CCN(S(=O)(=O)c2ccc(Cl)cc2)CC1)c1ccc([N+](=O)[O-])o1	2.7	21.0	-0.00527	-0.0282	1	56.7*
N=C1S/C(=C\c2ccc(-c3ccccc3C(=O)O)o2)C(=O)N1c1ccc2c(c1)OCO2	67.0*	-1.4	0.0614	-0.78	0.3	-13.8
Cc1ccccc1NC(NC(=O)c1cccs1)C(Cl)(Cl)Cl (stereo not given)	11.0	23.7	·	1.86	0.9	72.4*
CC(C)(C)OC(=O)[C@H](Cc1ccccc1)NC(=O)c1nc[nH]c1C(=O)NC1CCN(C(=O)OC(C)(C)C)CC1	51.8*	57.4	·	-0.124	0.5	41.5
Cc1[nH]c2ccccc2c1C(c1ccccn1)N1CCCC1 (stereo not given)	0.6	-11.5	-0.0508	-0.267	1	20.4
Cn1c(N)c(S(=O)(=O)c2ccc(Br)cc2)c2nc3ccccc3nc21	6.5	-12.4	·	-0.0245	0.9	75.0*
O=C(NNC(=S)Nc1ccccc1)c1ccc(O)cc1	·	·	·	-0.00978	·	·
COc1cc(CNCCO)cc(Br)c1OCc1ccccc1Cl	4.9	78.6*	·	0.144	1	99.8*
Cc1cc(Nc2nn(C)c(N)c2C#N)ccc1F	10.3	5.6	0.239	·	0.9	-6.9
C=CCn1c(SCc2c(C(=O)OC)sc(N)c2C(=O)OC)nnc1-c1ccc(Br)cc1	20.2	9.7	-1.38	1.65	0.8	99.2*
CC(=O)NC(c1ccc(C)cc1)c1cc([N+](=O)[O-])c2cccnc2c1O (stereo not given)	60.2*	-13.7	0.485	·	0.4	-7.9
CCOC(=O)CSc1n[nH]c(-c2cccnc2)n1	2.1	95.3*	1.97	-0.152	1	-6.3
CC(=O)Nc1ccc(S(=O)(=O)Nc2cccc(-c3csc(C)n3)c2)cc1	20.0	-5.0	1.15	-0.398	0.8	3.4
COCCn1cc(C(=S)N2CCCCC2)c2ccccc21	-12.9	27.7	0.0676	0.117	1.1	10.1
O=C(/C=C/c1ccccc1Cl)Nn1cnc2ccccc2c1=O	-0.9	-3.3	0.763	-0.966	1	79.1*

Assay outcomes deposited in PubChem by several laboratories.
